Source: ChEMBL document CHEMBL2034813, “2-(Alkyl/aryl)amino-6-benzylpyrimidin-4(3H)-ones as inhibitors of wild-type and mutant HIV-1: enantioselectivity studies” (J Med Chem, 2012)
Activity calls are given as the source filed them. The rule behind the calls is not given here.

Key:
[1] = Cytotoxicity against human MT4 cells after 5 days by MTT assay; type: cell-based
In short: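 Noninfected lymphoid MT-4 cells were exposed to compound. […] Values are means ± SD from at least three experiments.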

[2] = system: Human immunodeficiency virus 1; test: Antiviral activity against wild type HIV1 NL4-3 infected in human MT4 cells assessed as inhibition of virus-induced cytopathic effect after 5 days by MTT assay; type: functional, organism-based; conditions: Human immunodeficiency virus 1, NL4-3, MT4, 120 h
In short: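 Lymphoid MT-4 cells infected with wild-type HIV-1 NL4-3. […] Values are means ± SD from at least three experiments.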

[3] = system: Human immunodeficiency virus 1; test: Antiviral activity against HIV1 harboring reverse transcriptase Y181C mutant infected in human MT4 cells assessed as inhibition of virus-induced cytopathic effect after 5 days by MTT assay; type: functional, organism-based; conditions: Human immunodeficiency virus 1, MT4, 120 h
[4] = system: Human immunodeficiency virus 1; test: Resistance ratio of ID50 for HIV1 reverse transcriptase K103N mutant to ID50 HIV1 wild type reverse transcriptase
[5] = system: Human immunodeficiency virus type 1 reverse transcriptase (Human immunodeficiency virus 1), Q72547 [V106A]
[6] = system: Human immunodeficiency virus 1; test: Resistance ratio of EC50 for HIV1 harboring reverse transcriptase K103N mutant to EC50 for wild type HIV1 NL4-3; type: functional
In short: (§1)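 MT-4 cells, MTT read-out of HIV-induced cytopathic effect; fold resistance calculated as EC50 against the drug-resistant strain divided by EC50 against WT NL4-3; EC50 values are means ± SD from at least three experiments.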

[7] = target: Human immunodeficiency virus type 1 reverse transcriptase (Human immunodeficiency virus 1) (UniProt Q72547)
[8] = system: Human immunodeficiency virus 1; test: Resistance ratio of ID50 for HIV1 reverse transcriptase L100I mutant to ID50 HIV1 wild type reverse transcriptase
[9] = system: Human immunodeficiency virus 1; test: Resistance ratio of ID50 for HIV1 reverse transcriptase Y188L mutant to ID50 HIV1 wild type reverse transcriptase
[10] = system: Human immunodeficiency virus type 1 reverse transcriptase (Human immunodeficiency virus 1), Q72547 [Y181I]
[11] = system: Human immunodeficiency virus 1; test: Resistance ratio of EC50 for HIV1 harboring reverse transcriptase Y181C mutant to EC50 for wild type HIV1 NL4-3; type: functional; in short: as §1
[12] = system: Human immunodeficiency virus 1; test: Antiviral activity against HIV1 harboring reverse transcriptase Y188L mutant infected in human MT4 cells assessed as inhibition of virus-induced cytopathic effect after 5 days by MTT assay; type: functional, organism-based; conditions: Human immunodeficiency virus 1, MT4, 120 h
[13] = system: Human immunodeficiency virus type 1 reverse transcriptase (Human immunodeficiency virus 1), Q72547 [K103N]
[14] = system: Human immunodeficiency virus 1; test: Resistance ratio of EC50 for HIV1 harboring reverse transcriptase Y188L mutant to EC50 for wild type HIV1 NL4-3; type: functional; in short: as §1
[15] = system: Human immunodeficiency virus type 1 reverse transcriptase (Human immunodeficiency virus 1), Q72547 [L100I]
[16] = system: Human immunodeficiency virus 1; test: Resistance ratio of ID50 for HIV1 reverse transcriptase V106A mutant to ID50 HIV1 wild type reverse transcriptase
[17] = system: Human immunodeficiency virus 1; test: Resistance ratio of ID50 for HIV1 reverse transcriptase Y181I mutant to ID50 HIV1 wild type reverse transcriptase
[18] = Selectivity index, ratio of CC50 for human MT4 cells to EC50 for wild type HIV1 NL4-3; type: toxicity, cell-based; conditions: read-out: Ratio CC50/EC50
[19] = system: Human immunodeficiency virus 1; test: Antiviral activity against HIV1 harboring reverse transcriptase K103N mutant infected in human MT4 cells assessed as inhibition of virus-induced cytopathic effect after 5 days by MTT assay; type: functional, organism-based; conditions: Human immunodeficiency virus 1, MT4, 120 h
[20] = system: Human immunodeficiency virus type 1 reverse transcriptase (Human immunodeficiency virus 1), Q72547 [K103N]; test: Noncompetitive inhibition of HIV1 reverse transcriptase K103N mutant using varying concentration of [3H]dTTP by steady state kinetic analysis
In short: (§2)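 Recombinant RT (WT or K103N), RNA-dependent DNA polymerase activity with poly(rA)/oligo(dT) 10:1 and [3H]-dTTP (1 Ci/mmol), 8% final DMSO; steady-state kinetics at fixed inhibitor concentrations, one substrate (nucleic acid or nucleotide) varied while the other kept saturating.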

[21] = system: Human immunodeficiency virus type 1 reverse transcriptase (Human immunodeficiency virus 1), Q72547 [K103N]; test: Noncompetitive inhibition of HIV1 reverse transcriptase K103N mutant using varying concentration of varying polyrA/oligodT by steady state kinetic analysis; in short: as §2
[22] = target: Human immunodeficiency virus type 1 reverse transcriptase (Human immunodeficiency virus 1) (UniProt Q72547); test: Noncompetitive inhibition of HIV1 wild type reverse transcriptase using varying concentration of varying polyrA/oligodT by steady state kinetic analysis; in short: as §2
[23] = target: Human immunodeficiency virus type 1 reverse transcriptase (Human immunodeficiency virus 1) (UniProt Q72547); test: Noncompetitive inhibition of HIV1 wild type reverse transcriptase using varying concentration of [3H]dTTP by steady state kinetic analysis; in short: as §2
[24] = Ratio of TMC120 CC50 to compound CC50 for human MT4 cells; type: ADME, cell-based

| Compound | CC50 at 120 h [1] | EC50 [2] | EC50 [3] | Ratio [4] | ID50 [5] | Ratio EC50 [6] | ID50 [7] | Ratio [8] | Ratio [9] | ID50 [10] | Ratio EC50 [11] | EC50 [12] | ID50 [13] | Ratio EC50 [14] | ID50 [15] | Ratio [16] | Ratio [17] | selectivity ratio [18] | EC50 [19] | other results |
| --- | --- | --- | --- | --- | --- | --- | --- | --- | --- | --- | --- | --- | --- | --- | --- | --- | --- | --- | --- | --- |
| O=C1Nc2ccc(Cl)cc2[C@@](C#CC2CC2)(C(F)(F)F)O1 [EFAVIRENZ] | 3200 nM | 7.3 nM | 10 nM |  |  |  |  |  |  |  |  |  |  |  |  |  |  |  |  |  |
| CCCN(C)c1nc(C(C)c2c(F)cccc2F)c(C)c(=O)[nH]1 (racemic) | > 78000 nM | 1.9 nM | 17 nM | 6 | 19 nM | 9 | 30 nM | 6 | 50 | 1260 nM | 9 | 49 nM | 174 nM | 26 | 177 nM | 0.6 | 40 | > 41000 | 16.5 nM |  |
| CCCN(C)c1nc([C@@H](C)c2c(F)cccc2F)c(C)c(=O)[nH]1 | > 78000 nM | 15000 nM | > 78000 nM |  | 120 nM |  | 975 nM | 0.4 |  | > 20000 nM |  | > 78000 nM | > 20000 nM |  | 350 nM | 0.1 |  | > 5.2 | > 78000 nM |  |
| CCCN(C)c1nc([C@H](C)c2c(F)cccc2F)c(C)c(=O)[nH]1 | 75000 nM | 1.3 nM | 13 nM | 48 | 3 nM | 8 | 2 nM | 50 | 100 | 450 nM | 10 | 28 nM | 96 nM | 22 | 96 nM | 1.5 | 200 | 58000 | 11 nM | inhibition [20]: Active; inhibition [21]: Active; inhibition [22]: Active; inhibition [23]: Active |
| Cc1c(N)nc(Nc2ccc(C#N)cc2)nc1[C@@H](C)c1c(F)cccc1F | 38000 nM | 1000 nM | > 38000 nM | 1.3 | 64 nM | 4 | 180 nM |  | 3 | > 20000 nM |  | 6500 nM | 240 nM | 6 | > 15000 nM | 0.3 |  | 40 | 4500 nM |  |
| Cc1c(N)nc(Nc2ccc(C#N)cc2)nc1[C@H](C)c1c(F)cccc1F | 31000 nM | 0.1 nM | 31 nM | 1 | 0.3 nM | 8 | 8 nM | 20 | 0.4 | 750 nM | 300 | 7.1 nM | 8 nM | 70 | 150 nM | 0.04 | 90 | 300000 | 0.8 nM | inhibition [20]: Active; inhibition [21]: Active; selectivity ratio [24]: 10; inhibition [22]: Active; inhibition [23]: Active |
| Cc1ccnc2c1NC(=O)c1cccnc1N2C1CC1 [NEVIRAPINE] | 7500 nM |  | > 7500 nM | 20 |  | 47 |  |  |  |  |  | > 7500 nM |  |  |  |  | 87 | 58 |  |  |
| Cc1cc(C)c(Nc2ccnc(Nc3ccc(C#N)cc3)n2)c(C)c1 [DAPIVIRINE] | 3000 nM | 0.6 nM |  |  |  |  |  |  |  |  |  |  |  |  |  |  |  |  |  |  |
